Assay [1] has as its system L1210. In words: Antileukemic cytotoxicity was evaluated for the compound against L1210 leukemia. It counts as functional. The following applies: Mus musculus, read-out: ID50 (the source's name). The method, boiled down:
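L1210 cells grown in McCoy's 5A with glutamine, HCO3-, antibiotics and 10% heat-inactivated horse serum, 37 °C, humidified 95:5 air/CO2. Seeded at 10^5 cells/mL; drug added at 10, 1, 0.1 or 0.01 μg/mL final. Cell concentration counted by Coulter Counter after 72 h; ID50 taken as concentration giving 50% growth inhibition.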

Assay [2] has as its system Rattus norvegicus. In words: […] percent activity of doxorubicin was determined as augmentation of normal oxygen uptake by fresh rat liver microsomes used as measure of redox activity. Set-up: concentration or dose not given beside the values. It counts as functional. (Microsomes from liver hold many membrane-bound enzymes, among them those of drug oxidation.)

Converted amounts (≈) assume the structure as drawn.

Drawing on ChEMBL document CHEMBL1123270, “10-Acetyl-10-hydroxyxantho[2,3-f]tetralin 8-glycosides as angular chromophore analogues of anthracyclines: synthesis, redox properties, microsomal oxygen consumption, and antileukemic evaluation” (1986), this text covers IC50 and Activity for 6 molecules.

In the case of `CC(=O)[C@]1(O)Cc2c(c(O)cc3c(=O)c4ccccc4oc23)[C@@H](OC2C[C@@H](NC(=O)C(F)(F)F)[C@@H](O)C(C)O2)C1` (some centres not stated), in assay [1], the IC50 was more than 10 µg/mL. The molecule also came in with an Activity in assay [2] of 3%.

For `CC(=O)OCC1OC(O[C@H]2C[C@H](C(C)=O)Cc3c2c(O)cc2c(=O)c4ccccc4oc32)[C@@H](NC(=O)C(F)(F)F)C(OC(C)=O)[C@H]1OC(C)=O` (some centres not stated), the IC50 in assay [1] was more than 10 µg/mL. In assay [2], this molecule showed an Activity of 4%.

In the case of `CC(=O)[C@@H]1Cc2c(c(O)cc3c(=O)c4ccccc4oc23)[C@@H](OC2C[C@@H](NC(=O)C(F)(F)F)[C@@H](OC(=O)c3ccc([N+](=O)[O-])cc3)C(C)O2)C1` (some centres not stated), the IC50 in assay [1] was 10 µg/mL (≈ 14.3 µM). Moreover, the Activity in assay [2] came to 6%.

With `CC(=O)[C@@H]1Cc2c(c(O)cc3c(=O)c4ccccc4oc23)[C@@H](OC2C[C@@H](N)[C@@H](O)C(C)O2)C1` (some centres not stated), the IC50 in assay [1] was determined as 8 µg/mL (≈ 17.6 µM). This molecule showed an Activity in assay [2] of 10%.

In the case of `CC(=O)[C@@H]1Cc2c(c(O)cc3c(=O)c4ccccc4oc23)[C@@H](OC2C[C@@H](NC(=O)C(F)(F)F)[C@@H](O)C(C)O2)C1` (some centres not stated), the IC50 in assay [1] is 10 µg/mL (≈ 18.2 µM). This molecule returned an Activity in assay [2] of 6%.

Consider `CC(=O)[C@]1(O)Cc2c(c(O)cc3c(=O)c4ccccc4oc23)[C@@H](OC2C[C@@H](NC(=O)C(F)(F)F)[C@@H](OC(=O)c3ccc([N+](=O)[O-])cc3)C(C)O2)C1` (some centres not stated), for which the IC50 in assay [1] turned out to be 8 µg/mL (≈ 11.2 µM). The molecule further had an Activity in assay [2] of 10%.
